From PubChem BioAssay come the findings set out here.

Activity calls are given as the source filed them.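 Rule for the calls, unless noted: active = inhibition above 20% together with a positive visual image hit; inconclusive = visual image hit but inhibition not above 20%; inactive = no visual image hit.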

The nature of assay [1]: inhibitors of TNFa-induced NFkB p65 translocation, primary screen, imaging, HUVEC, MLSMR starter and 10KST1 sets (AID 438).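 For inhibition: signal is the nuclear over cytoplasmic p65 intensity ratio per well.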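 Note: compound added about 3h40 before a 20 min TNFalpha stimulation.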 To be noted: HUVEC TNFa-induced p65 nuclear translocation; cell count: measured here: nuclei count (cytotoxicity indicator), at 2.08 µM; inhibition: at 2 µM, stronger effect = higher value, 0% TNFa-plus-vehicle, 100% no-TNFa wells.
Assay [2] is described as follows: reduction of polyQ htt aggregates in cells – imaging, exon1htt(103Q)mCFP cells, high-content imaging, primary screen (AID 483;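 active = visual image review flags a hit and inhibition of aggregation exceeds 20%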;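 note: compound exposure lasted 3 days before fixation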;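 for nuclei count: percent of the per-plate median nuclei count of sample wells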). To be noted: exon1htt(103Q)mCFP cell line, aggregate imaging, at 2 µM; inhibition of aggregation: stronger effect = higher value; nuclei count: measured here: cell count, toxicity.
A short description of assay [3]: endothelial E-selectin expression blockers – imaging, HUVEC, immunofluorescence, MLSMR starter and 10KST1 sets, primary screen (AID 487;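 active = visually confirmed hit in the image check and inhibition above 20%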;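 for inhibition: signal is fraction of cell area covered by stained E-selectin grains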;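 for nuclei count: 100% = median nuclei count of all wells on the same plate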). To be noted: HUVEC TNFalpha-induced E-selectin immunofluorescence imaging, at 2 µM; inhibition: stronger effect = higher value; nuclei count: measured here: cell number, toxicity.
Assay [4] concerns the target Voltage-gated potassium channel subunit beta-2 (Rattus norvegicus) (UniProt P62483). The assay is described as follows: inhibitors of rat Kvbeta2 reductase activity – biochemical, NADPH fluorescence, primary screen (AID 622;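 active = fluorescence slope higher than the sample average by over 3 SD, cut at about -0.22 in these data, passing the limit was not always enough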;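 note: slope of raw intensity against log time taken from 70 to 1610 s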). To be noted: recombinant KvBeta, 4-cyanobenzaldehyde reduction, at 10 µM, stronger effect = higher value.
For assay [5] the target is unchanged. The assay is described as follows: enhancers of rat Kvbeta2 NADPH turnover – biochemical, NADPH fluorescence, primary screen (AID 623;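 active = NADPH fluorescence slope more negative than the mean of all samples by about 3 SD, 99.7% confidence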;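 note: fluorescence intensity change per second fitted from 20 to 320 s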). To be noted: Recombinant KvBeta, NADPH fluorescence decrease slope, 10 min; at 10 µM; stronger effect = lower value.
In assay [6] the target is Muscarinic acetylcholine receptor M4 (Homo sapiens) (UniProt P08173). The assay is described as follows: M4-linked GIRK flux change, two-sided – cell-based, HEK293 M4/GIRK, thallium flux, BTC-AM, M4 allosteric agonist project, primary screen (AID 625;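 active = fluorescence slope after compound addition differing from the mean of all tested samples at 99.7% confidence, mostly higher but some lower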;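 note: thallium influx through GIRK channels coupled to M4 in HEK293 cells with BTC-AM dye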). To be noted: at 10 µM, actives lie on both sides. Put shortly: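 Material: HEK293 cells with M4 receptor and GIRK channels; Times: cells overnight at 37 °C, BTC-AM loading 1 h, reads 2 min total; Technique: kinetic BTC-AM fluorescence sampled at 1 Hz, 10 s pre-addition baseline; Read-out basis: slope over 15–24 s of trace normalized to starting intensity; Controls: carbachol positive, DMSO negative.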

Assay [7] in a line: blockers of RIG-like receptor reporter activation – cell-based, Sendai virus stimulus, luciferase, 10K MLSCN set, TLR/RLR signaling modifier project, primary screen (AID 602276;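 active = inhibition at or above 50% at 10 µM; inactive = inhibition below 50%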;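 note: firefly luciferase from ISG56 promoter only with Renilla not read in this screen; 0% = Sendai virus plus DMSO and 100% = medium plus DMSO without virus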). To be noted: HEK293 RL24 IRF3 luciferase reporter, at 10 µM, stronger effect = higher value.
Assay [8] is described as follows: TLR3 IRF3 reporter activation blockers – cell-based, poly I:C stimulus, luciferase, 10K MLSCN set, primary screen (AID 602277;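 active = inhibition of the reporter signal at or above 50%; inactive = inhibition below 50%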). To be noted: HEK293-TLR3 RL24 IRF3 luciferase reporter, at 10 µM, stronger effect = higher value. (In a reporter assay the amount or activity of a reporter protein is the signal.)

Sequence of Muscarinic acetylcholine receptor M4 (Homo sapiens) (P08173 whole entry, looked up): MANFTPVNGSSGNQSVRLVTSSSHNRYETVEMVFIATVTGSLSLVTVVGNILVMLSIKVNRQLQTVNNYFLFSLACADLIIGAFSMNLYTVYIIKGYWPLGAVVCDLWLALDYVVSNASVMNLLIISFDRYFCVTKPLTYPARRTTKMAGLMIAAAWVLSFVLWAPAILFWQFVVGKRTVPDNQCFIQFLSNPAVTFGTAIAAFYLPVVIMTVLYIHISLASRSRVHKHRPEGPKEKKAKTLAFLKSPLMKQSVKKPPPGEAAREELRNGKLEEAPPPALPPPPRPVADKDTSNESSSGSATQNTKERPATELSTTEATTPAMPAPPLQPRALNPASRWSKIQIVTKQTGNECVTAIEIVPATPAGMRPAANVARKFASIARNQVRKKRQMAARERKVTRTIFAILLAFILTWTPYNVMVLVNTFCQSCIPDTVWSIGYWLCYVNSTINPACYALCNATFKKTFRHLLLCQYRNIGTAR
Sequence of Voltage-gated potassium channel subunit beta-2 (Rattus norvegicus) (P62483 whole entry, looked up): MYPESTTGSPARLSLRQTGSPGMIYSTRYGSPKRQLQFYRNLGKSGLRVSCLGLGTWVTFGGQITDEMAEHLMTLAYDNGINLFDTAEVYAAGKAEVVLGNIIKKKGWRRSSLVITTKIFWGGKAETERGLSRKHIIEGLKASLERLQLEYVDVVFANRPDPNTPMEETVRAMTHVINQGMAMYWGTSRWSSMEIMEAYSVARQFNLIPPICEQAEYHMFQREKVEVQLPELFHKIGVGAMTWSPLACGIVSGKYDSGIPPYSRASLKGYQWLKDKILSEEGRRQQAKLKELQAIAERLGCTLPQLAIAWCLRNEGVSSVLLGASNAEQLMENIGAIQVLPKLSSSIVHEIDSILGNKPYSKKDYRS

For the compound `O=S(=O)(NCCc1ccccc1F)c1cccc(S(=O)(=O)N2CCOCC2)c1`, the cell count in assay [1] was 434. For the same compound, the inhibition in assay [1] is 5.7% (inactive); in assay [3], -14.8% (inactive); in assay [7], 9.49% (inactive); in assay [8] it was 13% (inactive). In addition, the inhibition of aggregation in assay [2] was 6.4% (inactive). The nuclei count came to 105% in assay [2] and 110% in assay [3]. Besides, the fluorescence slope in assay [4] was -0.584 (inactive); in assay [6], 0.00428 (inactive). Also, the NADPH fluorescence slope in assay [5] is 1.5e-06 (inactive).
On to `Cc1ccc(C(=O)C2COC(=O)C2)cc1` (stereo not drawn), for which the cell count in assay [1] came to 333. For the same compound, the inhibition is 4.9% (inactive) in assay [1], -31.2% (inactive) in assay [3], 18.7% (inactive) in assay [7] and 0.799% (inactive) in assay [8]. Further, the inhibition of aggregation in assay [2] is -2.7% (inactive). For the same compound, the nuclei count in assay [2] was found to be 116%; in assay [3] it was 103%. Moreover, the fluorescence slope in assay [4] was -0.579 (inactive); in assay [6] it was 0.00631 (inactive). Moreover, the NADPH fluorescence slope in assay [5] was -2.8e-05 (inactive).
Turning to `O=C(Nc1cccc2c1CCCC2)C1CCN(c2nnnn2-c2ccccc2)CC1`, the cell count in assay [1] stood at 653. The inhibition was 1.7% (inactive) in assay [1], -20.6% (inactive) in assay [3], 10.2% (inactive) in assay [7] and 10.8% (inactive) in assay [8]. Also, the inhibition of aggregation in assay [2] was 0.3% (inactive). Further, the nuclei count in assay [2] and in assay [3] was 109% throughout. Besides, the fluorescence slope was -0.566 (inactive) in assay [4] and 0.00472 (inactive) in assay [6]. For the same compound, in assay [5], the NADPH fluorescence slope is 2.3e-05 (inactive).
Take `O=C(O)C1C2CCC(O2)C1C(=O)Nc1cccc(F)c1` (stereo not drawn): in assay [1], the cell count is 596. For the same compound, the inhibition was -2% (inactive) in assay [1], -56.8% (inactive) in assay [3], 20.3% (inactive) in assay [7] and 19.5% (inactive) in assay [8]. The inhibition of aggregation in assay [2] was -0.8% (inactive). Further, the nuclei count was 109% in assay [2] and 104% in assay [3]. Moreover, the values for the fluorescence slope in assay [4] and in assay [6] were -0.435 (inactive) and 0.00527 (inactive), respectively. The NADPH fluorescence slope in assay [5] is -3.5e-06 (inactive).
Take `N#CC(C(=O)Nc1ccccc1)=C1CCCCC1`: in assay [1], the cell count was found to be 356. For the same compound, the inhibition in assay [1] was -8.4% (inactive); in assay [3], -98.6% (inactive); in assay [7], -3.44% (inactive); in assay [8], -28.2% (inactive). The inhibition of aggregation in assay [2] is -8% (inactive). The nuclei count in assay [2] was 108%; in assay [3], 131%. The figures for the fluorescence slope in assay [4] and in assay [6] were -0.516 (inactive) and 0.0049 (inactive), respectively. Moreover, the NADPH fluorescence slope in assay [5] was -4.4e-05 (inactive).
As for `O=C(OCc1cc2ccccc2[nH]c1=O)c1ccncc1`, the cell count in assay [1] is 826. Moreover, the inhibition is -3.9% (inactive) in assay [1], -66% (inactive) in assay [3], 19.9% (inactive) in assay [7] and 23.1% (inactive) in assay [8]. Moreover, in assay [2], the inhibition of aggregation was 25.6% (inactive). The figures for the nuclei count in assay [2] and in assay [3] were 104% and 115%, respectively. Besides, the fluorescence slope in assay [4] was -0.536 (inactive); in assay [6] it was 0.00554 (inactive). Besides, in assay [5], the NADPH fluorescence slope is -4.4e-05 (inactive).
On to `COC(=O)Nc1ccc(S(=O)(=O)N(C)CC(F)(F)C(F)F)cc1`, for which the cell count in assay [1] was determined as 642. For the same compound, the inhibition in assay [1] is -11.1% (inactive); in assay [3], -57.5% (inactive); in assay [7], 12% (inactive); in assay [8], 13.7% (inactive). Further, the inhibition of aggregation in assay [2] was -5.6% (inactive). The nuclei count in assay [2] worked out at 114%; in assay [3], 86.7%. In addition, the figures for the fluorescence slope in assay [4] and in assay [6] were -0.568 (inactive) and 0.00406 (inactive), respectively. The NADPH fluorescence slope in assay [5] was 3.2e-05 (inactive).
Take `COc1ccc(CC(=O)NCc2ccccc2)cc1S(=O)(=O)N1CCOCC1`: the cell count in assay [1] was determined as 404. Moreover, the inhibition was -3.1% (inactive) in assay [1], -26.1% (inactive) in assay [3], 18.6% (inactive) in assay [7] and 21.9% (inactive) in assay [8]. Moreover, the inhibition of aggregation in assay [2] is -17.5% (inactive). In addition, the nuclei count in assay [2] came to 104%; in assay [3] it was 110%. Also, the fluorescence slope in assay [4] was -0.583 (inactive); in assay [6], 0.00498 (inactive). In addition, in assay [5], the NADPH fluorescence slope is -1.6e-05 (inactive).

What is called inhibition is the drop in the measured response relative to a control, in per cent.
